Experimental data taken from ChEMBL document CHEMBL1806414, “Synthesis and anticonvulsant activity of 7-phenyl-6,7-dihydro-[1,2,4]triazolo[1,5-a]pyrimidin-5(4H)-ones and their derivatives” (Eur J Med Chem, 2011).
The source made the active and inactive calls. No cut-off for these calls is given here.

What was measured:
[1] = system: Mus musculus; test: Anticonvulsant activity in Kunming mouse assessed as inhibition of thiosemicarbazide-induced tonic seizures at 30 mg/kg, ip after 2.5 hrs; type: functional; design: scale not given: the % may be the effect or the level left; conditions: route intraperitoneal
Outline: (§1)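 Thiosemicarbazide, 50 mg/kg i.p., was given 0.5 h after compound or DMSO to KunMing mice, 10 per group. Mice were caged individually and observed for 2.5 h for clonic and tonic seizures and deaths.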

[2] = system: Mus musculus; test: Anticonvulsant activity in Kunming mouse assessed as inhibition of thiosemicarbazide-induced clonic seizures at 30 mg/kg, ip after 2.5 hrs; type: functional; design: scale not given: the % may be the effect or the level left; conditions: route intraperitoneal; outline: as §1
[3] = system: Mus musculus; test: Anticonvulsant activity in Kunming mouse assessed as inhibition of 3-mercaptopropionic acid-induced tonic seizures at 30 mg/kg, ip after 0.5 hrs; type: functional; design: scale not given: the % may be the effect or the level left; conditions: route intraperitoneal
Outline: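 Kunming mice (18–22 g, 10/group) received test compound i.p. in DMSO; 0.5 h later 3-mercaptopropionic acid, 60 mg/kg in saline, was given s.c. Mice were scored for clonic seizures, tonic seizures (hind-leg extension) and deaths.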

[4] = system: Mus musculus; test: Anticonvulsant activity in Kunming mouse assessed as inhibition of 3-mercaptopropionic acid-induced clonic seizures at 30 mg/kg, ip after 0.5 hrs; type: functional; design: scale not given: the % may be the effect or the level left; conditions: route intraperitoneal
Outline: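 3-Mercaptopropionic acid, 60 mg/kg in saline, was injected s.c. 0.5 h after i.p. compound or DMSO in KunMing mice, 10 per group. Clonic and tonic seizures and deaths were scored.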

[5] = system: Mus musculus; test: Anticonvulsant activity in Kunming mouse assessed as inhibition of isoniazid-induced death at 50 mg/kg, ip after 1 hrs; type: functional; design: scale not given: the % may be the effect or the level left; conditions: route intraperitoneal
[6] = system: Mus musculus; test: Anticonvulsant activity in Kunming mouse assessed as inhibition of isoniazid-induced tonic seizures at 50 mg/kg, ip after 1 hrs; type: functional; design: scale not given: the % may be the effect or the level left; conditions: route intraperitoneal
Outline: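 Isoniazid given at 250 mg/kg, a dose convulsing all controls, to KunMing mice pretreated i.p. with compound or DMSO. Mice were caged individually and observed for 1 h, counting clonic seizures, tonic seizures and deaths.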

[7] = system: Mus musculus; test: Anticonvulsant activity in Kunming mouse assessed as inhibition of isoniazid-induced clonic seizures at 50 mg/kg, ip after 1 hrs; type: functional; design: scale not given: the % may be the effect or the level left; conditions: route intraperitoneal
[8] = system: Mus musculus; test: Anticonvulsant activity in Kunming mouse assessed as inhibition of subcutaneous pentylenetetrazol-induced tonic seizures at 50 mg/kg, ip after 0.5 hrs; type: functional; design: scale not given: the % may be the effect or the level left
[9] = system: Mus musculus; test: Anticonvulsant activity in Kunming mouse assessed as inhibition of subcutaneous pentylenetetrazol-induced clonic seizures at 50 mg/kg, ip after 0.5 hrs; type: functional; design: scale not given: the % may be the effect or the level left
Outline: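 Compound or vehicle (DMSO) given i.p. to KunMing mice, 10 per group, before the pentylenetetrazol challenge. Mice were held in individual cages and observed for 0.5 h. Clonic seizures, tonic seizures (hind-leg extension) and deaths were counted.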

[10] = species on record: Mus musculus; test: Protective index, ratio of TD50 for neurotoxicity in Kunming mouse to ED50 for inhibition of MES-induced seizures in Kunming mouse; type: functional
[11] = Neurotoxicity in ip dosed Kunming mouse by rotarod test; type: toxicity, organism-based; conditions: in vivo
Outline: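 Phase-II rotarod test in KunMing mice trained on a 3.2 cm rod at 10 rpm, DMSO vehicle. Groups of 10 mice got graded i.p. doses until at least three points fell within 10–90% minimal neurotoxicity, giving the median toxic dose.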

[12] = system: Mus musculus; test: Anticonvulsant activity against maximal electric shock-induced seizures in ip dosed Kunming mouse assessed as median effective dose; type: functional
Outline: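 Phase-II MES test in KunMing mice (18–22 g), DMSO vehicle, corneal electrode stimulus 0.2 s. Groups of 10 mice got a range of i.p. doses until at least three points fell within 10–90% seizure protection, giving the median effective dose. Endpoint is abolition of tonic hind-leg extension.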

[13] = system: Mus musculus; test: Neurotoxicity in Kunming mouse at 300 mg/kg, ip after 4 hrs; type: toxicity, organism-based; design: dose 300 mg/kg, route intraperitoneal; conditions: in vivo
Outline: (§2)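 Rotarod neurotoxicity in KunMing mice (18–22 g) trained on a 3.2 cm diameter rod at 10 rpm. Compounds in DMSO were given i.p. at 30, 100 and 300 mg/kg, three mice per dose, and tested at 0.5 h and 4 h after dosing.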

[14] = system: Mus musculus; test: Neurotoxicity in Kunming mouse at 100 mg/kg, ip after 4 hrs; type: toxicity, organism-based; design: dose 100 mg/kg, route intraperitoneal; conditions: in vivo; outline: as §2
[15] = system: Mus musculus; test: Neurotoxicity in Kunming mouse at 300 mg/kg, ip after 0.5 hrs; type: toxicity, organism-based; design: dose 300 mg/kg, route intraperitoneal; conditions: in vivo; outline: as §2
[16] = system: Mus musculus; test: Neurotoxicity in Kunming mouse at 100 mg/kg, ip after 0.5 hrs; type: toxicity, organism-based; design: dose 100 mg/kg, route intraperitoneal; conditions: in vivo; outline: as §2
[17] = system: Mus musculus; test: Anticonvulsant activity in Kunming mouse assessed as protection against maximal electric shock-induced seizures at 300 mg/kg, ip measured after 4 hrs; type: functional, organism-based; design: dose 300 mg/kg
Outline: (§3)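 KunMing mice (18–22 g), compounds dissolved in DMSO, given i.p. at 30, 100 and 300 mg/kg, three mice per dose. Current applied through corneal electrodes for 0.2 s at 0.5 h and 4 h after dosing. Protection is abolition of tonic hind-leg extension, scored as protected/tested.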

[18] = system: Mus musculus; test: Anticonvulsant activity in Kunming mouse assessed as protection against maximal electric shock-induced seizures at 100 mg/kg, ip measured after 4 hrs; type: functional, organism-based; design: dose 100 mg/kg; outline: as §3
[19] = system: Mus musculus; test: Anticonvulsant activity in Kunming mouse assessed as protection against maximal electric shock-induced seizures at 30 mg/kg, ip measured after 4 hrs; type: functional, organism-based; design: dose 30 mg/kg; outline: as §3
[20] = system: Mus musculus; test: Anticonvulsant activity in Kunming mouse assessed as protection against maximal electric shock-induced seizures at 300 mg/kg, ip measured after 0.5 hrs; type: functional, organism-based; design: dose 300 mg/kg; outline: as §3
[21] = system: Mus musculus; test: Anticonvulsant activity in Kunming mouse assessed as protection against maximal electric shock-induced seizures at 100 mg/kg, ip measured after 0.5 hrs; type: functional, organism-based; design: dose 100 mg/kg; outline: as §3
[22] = system: Mus musculus; test: Anticonvulsant activity in Kunming mouse assessed as protection against maximal electric shock-induced seizures at 30 mg/kg, ip measured after 0.5 hrs; type: functional, organism-based; design: dose 30 mg/kg; outline: as §3
[23] = system: Mus musculus; test: Anticonvulsant activity in Kunming mouse assessed as inhibition of bicuculline-induced clonic seizures at 30 mg/kg, ip after 0.5 hrs; type: functional; design: scale not given: the % may be the effect or the level left; conditions: route intraperitoneal
Outline: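 Bicuculline, 5.4 mg/kg s.c. and used within 15–45 min of preparation, was given 0.5 h after i.p. compound or DMSO to KunMing mice, 10 per group. Mice were isolated and observed for at least 0.5 h for clonic seizures, tonic seizures and lethality.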

[24] = system: Mus musculus; test: Anticonvulsant activity in Kunming mouse assessed as inhibition of bicuculline-induced tonic seizures at 30 mg/kg, ip after 0.5 hrs; type: functional; design: scale not given: the % may be the effect or the level left; conditions: route intraperitoneal
Outline: (§4)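 Kunming mice (18–22 g, 10/group) received test compound i.p. in DMSO; 0.5 h later bicuculline, 5.4 mg/kg, was given s.c. within 15–45 min of preparation. Mice were isolated and observed for at least 0.5 h for clonic seizures, tonic seizures and lethality.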

[25] = system: Mus musculus; test: Anticonvulsant activity in Kunming mouse assessed as inhibition of bicuculline-induced death at 30 mg/kg, ip after 0.5 hrs; type: functional; design: scale not given: the % may be the effect or the level left; conditions: route intraperitoneal; outline: as §4

Compound | Activity [1] [%] | Activity [2] [%] | Activity [3] [%] | Activity [4] [%] | Activity [6] [%] | Activity [7] [%] | Activity [8] [%] | Activity [9] [%] | Ratio TD50/ED50 [10] | ED50 [12] [mg/kg] | Activity [23] [%] | Activity [24] [%] | Activity [25] [%] | further results
O=C1CC(c2ccccc2Br)n2ncnc2N1 (stereo not drawn) | 0 | 100 | 0 | 100 | 0 | 100 | 0 | 0 | 34.8 | 19.7 | 100 | 10 | 50 | Activity [5]: 30%; TD50 [11]: 685 mg/kg; Activity [13]: Non-toxic; Activity [14]: Non-toxic; Activity [15]: Non-toxic; Activity [16]: Non-toxic; Activity [17]: inactive; Activity [18]: inactive; Activity [19]: inactive; Activity [20]: Active; Activity [21]: Active; Activity [22]: Active
NC(=O)N1c2ccccc2C=Cc2ccccc21 [CARBAMAZEPINE] | 0 | 100 | 0 | 100 | 0 | 50 | 0 | 100 | 6.4 | 11.8 | 100 | 0 | 20 | –
